Assay outcomes: PubChem, several laboratories
GSK3A inh: blockers of GSK3A enzyme activity – biochemical, luminescence, cell-free homogeneous, HTS, primary screen; 0.1% of 320,000 active; GSK-3 alpha kinase, ADP-Glo luminescence, 60 min; AID 2650, 2010; Glycogen synthase kinase-3 alpha (Homo sapiens), P49840; inhibition, % at 10 µM;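 active = more than half of replicates show inhibition above 20%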;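 note: GST-tagged GSK-3 alpha with peptide substrate and 25 µM ATP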
STK33 inh: inhibitors of purified STK33 kinase, primary screen, biochemical, ADP-Glo luminescence, homogeneous, cell-free; 0.073% of 320,000 active; AID 2661, 2010; Serine/threonine-protein kinase 33 (Homo sapiens), Q9BYT3; MBP phosphorylation; inhibition, % at 10 µM;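 active = inhibition at or above 25%, using the most active replicate where run in duplicate; inactive = inhibition below 25%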
Target sequence (Q9BYT3 whole entry, looked up): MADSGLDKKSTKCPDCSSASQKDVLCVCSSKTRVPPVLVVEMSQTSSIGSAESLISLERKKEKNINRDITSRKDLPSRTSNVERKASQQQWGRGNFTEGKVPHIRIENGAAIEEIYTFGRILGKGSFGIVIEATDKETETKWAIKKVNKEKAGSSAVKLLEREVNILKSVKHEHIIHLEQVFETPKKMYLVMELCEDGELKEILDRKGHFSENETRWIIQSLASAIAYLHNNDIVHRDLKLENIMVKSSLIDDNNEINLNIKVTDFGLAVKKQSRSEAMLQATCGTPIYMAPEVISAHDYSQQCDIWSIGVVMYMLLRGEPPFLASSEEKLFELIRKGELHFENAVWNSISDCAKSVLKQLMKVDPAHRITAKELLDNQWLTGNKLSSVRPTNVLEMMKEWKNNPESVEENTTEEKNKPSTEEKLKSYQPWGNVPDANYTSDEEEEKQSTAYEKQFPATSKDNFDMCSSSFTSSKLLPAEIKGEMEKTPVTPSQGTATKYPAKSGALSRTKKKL
GSK3beta inhib: human GSK3beta kinase inhibitors, primary screen, biochemical, cell-free homogeneous, HTS | Glycogen synthase kinase-3 beta (Homo sapiens), P49841 | 0.038% of 300,000 active | GST-GSK3beta kinase, ADP-Glo luminescence, 60 min; active compounds read low | AID 2097, 2009 | activity score (negative = inhibition), % at 10 µM;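 active = more than half of replicate wells score below -50%, meaning over 50% inhibition versus plate controls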
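Test system – GST-tagged human GSK3beta kinase, cell-free · Incubation – 60 min enzyme reaction, room temperature · Signal – ADP-Glo luminescence · Also added – peptide substrate and ATP at 25 µM · Controls – DMSO neutral wells and GW8510 at 20 µM as positive · Buffer or medium – Tris/MgCl2 kinase buffer · Measure – Luminescence-derived activity versus plate DMSO and GW8510 wells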
PolyA inhibitor: polyadenylation inhibitors in yeast reporter cells, primary screen, luminescence, S. cerevisiae | S. cerevisiae SKY197-pL101 polyadenylation reporter, beta-gal luminescence; efflux-impaired pdr1/pdr3 knockout yeast; score 100 = 6 SD above DMSO | activity score, % at 12 µM | 0.02% of 300,000 active;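 active = lowest replicate activity score at least 50, where 100 means six control SD above control mean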;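 note: yeast exposed to compound for 9 h at 30 °C; higher score means more reporter readthrough which indicates perturbed polyadenylation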
Efflux pump mplx: inhibitors of Candida efflux pumps in yeast, primary screen, S. cerevisiae, Nile Red, multiplex | S. cerevisiae Candida pump triplex | inhibition, % at 10 µM | 0.44% of 330,000 active | AID 485275, 2010;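 active = plate passing quality check with inhibition over a set limit, or well fluorescence over plate mean plus 4 SD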;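 note: Nile Red retained in pooled yeast measured as flow cytometry median fluorescence; higher means more Nile Red kept so more efflux inhibition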
Cmpd fluor yeast: counter-screen for efflux pump inhibitors: compound fluorescence | shares compounds with Efflux pump mplx | S. cerevisiae AD/pABC3, flow cytometry | fluorescence ratio to DMSO, % at 10 µM | 4% of 1,700 active;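 active = fluorescence ratio to DMSO above its plate's cutoff, the plate mean ratio plus 5 SD, cut at about 210% in these data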;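 note: unstained yeast with no Nile Red so the signal is compound autofluorescence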
CaMdr1 efflux inh: inhibitors of Candida albicans Mdr1 efflux, confirmation, flow cytometry, singleplex, Cherry Pick1 set; AID 588518, 2011; S. cerevisiae AD/CaMDR1, Nile Red efflux; shares compounds with Efflux pump mplx; 1% of 1,700 active; inhibition, % at 10 µM; in the data active = inhibition above about 26%;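 note: higher means more Nile Red retained so more efflux inhibition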
Cdr2 pump inh: inhibitors of Candida albicans Cdr2 efflux pump, confirmation, S. cerevisiae AD/CaCDR2, flow cytometry, cherry pick 1, singleplex; shares compounds with Efflux pump mplx; Nile Red retention; Nile Red retention ratio vs DMSO, % at 10 µM; 4% of 1,700 active; AID 588520, 2011; in the data active = Nile Red retention ratio vs DMSO above about 190%;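 note: higher ratio means more blocking of Cdr2 efflux of the dye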
CaCdr1 efflux inh: inhibitors of Candida albicans Cdr1 efflux pump, confirmation, S. cerevisiae AD/CaCDR1, flow cytometry, cherry pick 1, singleplex; AID 588522, 2011; Nile Red efflux; 1% of 1,700 active; shares compounds with Efflux pump mplx; inhibition, % at 10 µM;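 active = inhibition above the screen-wide mean plus twice its standard deviation, cut at about 32% in these data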
Hits are given with their value; – = inactive; · = not tested or not shown. An excerpt weighted towards active compounds, which were near 0.6% of everything screened.

SMILES	GSK3A inh	STK33 inh	GSK3beta inhib	PolyA inhibitor	Efflux pump mplx	Cmpd fluor yeast	CaMdr1 efflux inh	Cdr2 pump inh	CaCdr1 efflux inh
CCCc1nnc(NC(=O)COc2ccc3c(c2)OCO3)s1	–	–	·	–	93.0	–	–	–	–
COc1cc2c(cc1OC)C(c1cc(OC)c(OC)c(OC)c1)NCC2 (stereo not drawn)	–	–	–	–	0.6	–	–	–	–
COc1ccc(OC2C(=O)N(Cc3ccc4c(c3)OCO4)C2c2sccc2C)cc1 (stereo not drawn)	–	–	–	–	–	·	·	·	·
CCOc1ccccc1/C=N/NC(=O)c1nnn(-c2nonc2N)c1CN1CCC(C)CC1	–	–	–	–	0.6	–	–	–	–
Cn1c(=O)oc2cc(S(=O)(=O)N3CCc4ccccc43)ccc21	–	–	–	–	–	·	·	·	·
Cn1cccc1Cc1nnc(SCC(=O)Nc2ccccc2)n1-c1ccc(F)cc1	–	–	–	–	–	–	–	–	–
CCOC(=O)C1CCN(C(=O)CCNC(=O)Cn2cnc3ccccc3c2=O)CC1	–	–	–	–	–	·	·	·	·
O=C(CCC1CCN(C(=O)c2cc(C(F)(F)F)ccc2Cl)CC1)NC1CC1	–	–	–	–	–	·	·	·	·
CCC1Nc2ncnc(N3CCN(c4ccccn4)CC3)c2N(Cc2ccc(Br)cc2)C1=O (stereo not drawn)	–	–	·	·	–	–	–	–	–
O=C1c2ccccc2C(=O)N1Cc1cnc(N2CCN(c3ccccc3)CC2)s1	–	–	–	–	–	·	·	·	·
O=C1/C(=C/c2ccco2)Oc2c1ccc(O)c2CN1CCCCC1	–	–	–	–	3.1	–	–	–	–
CCC(C)Sc1ccc([C@H]2N[C@@](C)(C(=O)OC)[C@H]3C(=O)N(C)C(=O)[C@@H]23)cc1OC (stereo partly drawn)	–	–	–	–	–	·	·	·	·
COc1cccc(NC(=S)N2CCc3cc(OC)c(OC)cc3C2)c1	–	–	–	–	–	–	–	–	–
COc1ccc(/C(C#N)=C/c2ccccn2)cc1	–	–	–	–	1.4	–	–	–	–
O=C(COC(=O)c1ccc(Cl)cc1O)NCCN1C(=O)CSC1=O	–	–	–	–	–	–	–	–	–
CC1CCN(S(=O)(=O)c2ccc3c(c2)CC(C)N3C(=O)C2CCC2)CC1 (stereo not drawn)	–	–	–	–	–	·	·	·	·
O=c1[nH]c(C2CCN(S(=O)(=O)c3ccc4c(c3)OCCO4)CC2)nc2c1nnn2Cc1cccc(F)c1	–	–	–	–	3.2	–	–	–	–
CCn1c(=O)c2ccccc2n(Cc2cccc(C)c2)c1=O	·	·	–	–	–	·	·	·	·
CCOC(=O)c1cc(-c2nnc(SCC(=O)Nc3ccc(F)cc3)o2)c(C)nc1C	–	–	–	–	–	·	·	·	·
Cc1no[n+]([O-])c1COc1cccc(/C=C2\N=C(c3ccccc3)OC2=O)c1	–	–	–	–	–	·	·	·	·
CSc1nc(-c2ccccc2)nc(N2CCOCC2)c1C(C)=O	–	–	–	–	–	–	–	–	–
CCCCCC(=O)N(Cc1ccccc1)c1c(N)n(CCOC)c(=O)[nH]c1=O	–	–	–	–	–	·	·	·	·
